What was measured:
Erythrocyte = experiment: Hemolytic activity in human RBC measured after 1 hr; type: ADME, cell-based
Procedure, shortened: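 Fresh healthy-donor human erythrocytes at ~1% (v/v) in PBS pH 7.4, mixed 1:1 with peptide (1–128 µM), 1 h at 37 °C. After centrifugation at 1000×g, supernatant hemoglobin read at 576 nm. Untreated cells set 0% and 0.1% Triton X-100 set 100%. MHC defined as the concentration giving >10% hemolysis. Three or more independent experiments, triplicates.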

Salmonella typhimurium [1] = experiment: Antibacterial activity against Salmonella typhimurium C7731 measured after 24 hrs; type: functional, Salmonella enterica subsp. enterica serovar Typhimurium; conditions: Salmonella enterica, C7731, 24 h
Procedure, shortened: (§1)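 Broth microdilution adapted from NCCLS. Mid-log bacteria were diluted in MHB to a final (0.5–1) × 10^5 CFU mL−1. Peptides were serially diluted in 0.2% BSA and mixed with an equal volume of cells. After 24 h at 37 °C, MIC was read at A492 as the lowest concentration inhibiting 95% of growth. At least three independent experiments, each with three technical replicates.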

Escherichia coli [2] = experiment: Bactericidal activity against Escherichia coli 078 incubated for 24 hrs followed by replating on agar plate and measured after overnight incubation; type: functional; conditions: Escherichia coli, 078, 24 h; read-out: MBC>99.9
Procedure, shortened: (§2)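 After the 24 h, 37 °C MHB microdilution (0.5–1 × 10^5 CFU mL−1 inoculum, peptides diluted in 0.2% BSA), 50 μL from each well was plated on agar and incubated overnight. MBC was taken as the lowest concentration killing >99.9% of cells. Three or more independent experiments, each with triplicate technical replicates.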

Candida parapsilosis = experiment: Antifungal activity against Candida parapsilosis cgmcc2.3989 measured after 48 hrs by broth microdilution method; type: functional; conditions: Lodderomyces parapsilosis, cgmcc2.3989, 48 h
Procedure, shortened: (§3)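 Modified CLSI M27-A2 microdilution. Yeast colonies were diluted in MOPS-buffered RPMI 1640 to a final (0.5–1) × 10^3 CFU mL−1 and mixed with an equal volume of peptide serially diluted in 0.2% BSA. After 48 h at 28 °C, MIC was read at A492 as the lowest concentration inhibiting 95% of growth. At least three independent experiments, each with three technical replicates.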

[3] = Therapeutic index, ratio of MHC10 for hemolytic activity in human RBC to MIC95 against Staphylococcus aureus ATCC 25923; type: toxicity; conditions: human red blood cells (erythrocytes), read-out: TI
Procedure, shortened: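 Therapeutic index = MHC divided by MIC. MHC is the lowest concentration giving >10% lysis of human RBC (1 h, 37 °C, 1-128 µM, A576). MIC is 95% growth inhibition by broth microdilution: bacteria in MHB 24 h at 37 °C; Candida in MOPS-buffered RPMI 1640 at (0.5–1) × 10^3 CFU mL−1, 48 h at 28 °C.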

Salmonella typhimurium [4] = experiment: Antibacterial activity against Salmonella typhimurium ATCC 14028 measured after 24 hrs; type: functional, Salmonella enterica subsp. enterica serovar Typhimurium; conditions: Salmonella enterica, ATCC 14028, 24 h; procedure, shortened: as §1
Staphylococcus aureus [5] = experiment: Antibacterial activity against Staphylococcus aureus ATCC 29213 measured after 18 to 24 hrs in presence of ZnCl2; type: functional
Procedure, shortened: (§4)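 MIC broth microdilution (MHB, 0.2% BSA peptide diluent, A492, 95% inhibition) run in the presence of physiological salts at final concentrations of 6 μM NH4Cl or 8 μM ZnCl2. Three independent assays, each with three technical replicates.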

Staphylococcus aureus [6] = experiment: Bactericidal activity against methicillin-resistant Staphylococcus aureus ATCC 43300 incubated for 24 hrs followed by replating on agar plate and measured after overnight incubation; type: functional; conditions: ATCC 43300, 24 h, read-out: MBC>99.9
Procedure, shortened: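 After the 24 h, 37 °C MHB microdilution MIC assay, 50 μL from each well was plated on agar and incubated overnight. MBC taken as lowest peptide concentration killing >99.9% of cells. At least three independent experiments, each with three technical replicates.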

Escherichia coli [7] = experiment: Antibacterial activity against Escherichia coli ATCC 25922 measured after 18 to 24 hrs in presence of ZnCl2; type: functional
Salmonella typhimurium [8] = experiment: Bactericidal activity against Salmonella typhimurium ATCC 14028 incubated for 24 hrs followed by replating on agar plate and measured after overnight incubation; type: functional, Salmonella enterica subsp. enterica serovar Typhimurium; conditions: Salmonella enterica, ATCC 14028, 24 h; read-out: MBC>99.9
Procedure, shortened: (§5)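 Mid-log bacteria diluted in MHB to (0.5–1) × 10^5 CFU/mL and mixed 1:1 with peptide serially diluted in 0.2% BSA. After 24 h at 37 °C, 50 μL of each mixture was plated on agar and incubated overnight. MBC taken as the lowest concentration killing >99.9% of cells. At least three independent experiments, each with three technical replicates.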

Candida tropicalis [9] = experiment: Antifungal activity against Candida tropicalis cgmcc2.1975 measured after 48 hrs by broth microdilution method; type: functional; conditions: cgmcc2.1975, 48 h; procedure, shortened: as §3
Escherichia coli [10] = experiment: Antibacterial activity against Escherichia coli ATCC 25922 measured after 18 to 24 hrs in presence of NaCl; type: functional
Staphylococcus aureus [11] = experiment: Antibacterial activity against Staphylococcus aureus ATCC 29213 measured after 18 to 24 hrs in presence of KCl; type: functional
Candida tropicalis [12] = experiment: Fungicidal activity against Candida tropicalis cgmcc2.1975 incubated for 48 hrs followed by replating on YM agar plate and measured after 48 hrs; type: functional
Procedure, shortened: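 Yeast diluted in MOPS-buffered RPMI 1640 to (0.5–1) × 10^3 CFU/mL (CLSI M27-A2, modified) and mixed 1:1 with peptide serially diluted in 0.2% BSA. After 48 h at 28 °C, 50 μL per well was plated on YM agar and incubated 48 h at 28 °C. MFC taken as the lowest concentration killing ≥99.9% of cells. Three or more independent experiments, triplicate wells.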

Staphylococcus aureus [13] = experiment: Antibacterial activity against Staphylococcus aureus ATCC 29213 measured after 18 to 24 hrs in presence of NH4Cl; type: functional; procedure, shortened: as §4
Candida albicans [14] = experiment: Antifungal activity against Candida albicans cgmcc2.2086 measured after 48 hrs in presence of MgCl by broth microdilution method; type: functional; conditions: cgmcc2.2086, 48 h
Candida albicans [15] = experiment: Antifungal activity against Candida albicans cgmcc2.2086 measured after 48 hrs by broth microdilution method; type: functional; conditions: cgmcc2.2086, 48 h; procedure, shortened: as §3
Salmonella typhimurium [16] = experiment: Bactericidal activity against Salmonella typhimurium C7731 incubated for 24 hrs followed by replating on agar plate and measured after overnight incubation; type: functional, Salmonella enterica subsp. enterica serovar Typhimurium; conditions: Salmonella enterica, C7731, 24 h; read-out: MBC>99.9; procedure, shortened: as §5
Escherichia coli [17] = experiment: Bactericidal activity against Escherichia coli ATCC 25922 incubated for 24 hrs followed by replating on agar plate and measured after overnight incubation; type: functional; conditions: ATCC 25922, 24 h, read-out: MBC>99.9; procedure, shortened: as §2
Pseudomonas aeruginosa = experiment: Antibacterial activity against Pseudomonas aeruginosa ATCC 27853 measured after 24 hrs; type: functional; conditions: ATCC 27853, 24 h; procedure, shortened: as §1
Escherichia coli [18] = experiment: Antibacterial activity against Escherichia coli ATCC 25922 measured after 24 hrs; type: functional; conditions: ATCC 25922, 24 h; procedure, shortened: as §1
Escherichia coli [19] = experiment: Antibacterial activity against Escherichia coli ATCC 25922 measured after 18 to 24 hrs in presence of FeCl3; type: functional
[20] = Bactericidal activity against Salmonella pullorum ATCC 7913 incubated for 24 hrs followed by replating on agar plate and measured after overnight incubation; type: functional, Salmonella enterica subsp. enterica serovar Pullorum; conditions: Salmonella enterica, ATCC 7913, 24 h; read-out: MBC>99.9; procedure, shortened: as §5

| Substance | MHC10 (Erythrocyte) [µM] | MIC95 (Salmonella typhimurium [1]) [µM] | MBC (Escherichia coli [2]) [µM] | MIC95 (Candida parapsilosis) [µM] | selectivity ratio [3] | MIC95 (Salmonella typhimurium [4]) [µM] | MIC95 (Staphylococcus aureus [5]) [µM] | MBC (Staphylococcus aureus [6]) [µM] | MIC95 (Escherichia coli [7]) [µM] | MBC (Salmonella typhimurium [8]) [µM] | MIC95 (Candida tropicalis [9]) [µM] | MIC95 (Escherichia coli [10]) [µM] | MIC95 (Staphylococcus aureus [11]) [µM] | MFC<=99.9 (Candida tropicalis [12]) [µM] | MIC95 (Staphylococcus aureus [13]) [µM] | MIC95 (Candida albicans [14]) [µM] | MIC95 (Candida albicans [15]) [µM] | MBC (Salmonella typhimurium [16]) [µM] | MBC (Escherichia coli [17]) [µM] | MIC95 (Pseudomonas aeruginosa) [µM] | other results |
| --- | --- | --- | --- | --- | --- | --- | --- | --- | --- | --- | --- | --- | --- | --- | --- | --- | --- | --- | --- | --- | --- |
| H-AARIILRARFR-NH2 | > 128 | 4 | 4 | 16 | 90.5 | 4 | 4 | 4 | 4 | 4 | 4 | 32 | 8 | 4 | 4 | 32 | 16 | 8 | 4 | 16 | MIC95 (Escherichia coli [18]): 4 µM; MIC95 (Escherichia coli [19]): 4 µM; MBC [20]: 8 µM |
| H-AARRILRWIFR-NH2 | > 128 | 4 | 4 | 8 | 45.2 | 4 | 4 | 8 | 8 | 8 | 4 | 64 | 4 | 4 | 8 | 16 | 8 | 8 | 4 | 8 | MIC95 (Escherichia coli [18]): 4 µM; MIC95 (Escherichia coli [19]): 8 µM; MBC [20]: 8 µM |

Source: ChEMBL document CHEMBL4350958, “Rational Design of Short Peptide Variants by Using Kunitzin-RE, an Amphibian-Derived Bioactivity Peptide, for Acquired Potent Broad-Spectrum Antimicrobial and Improved Therapeutic Potential of Commensalism Coinfection of Pathogens” (J Med Chem, 2019)
